ChEMBL document CHEMBL3352666, “Human Toll-like receptor 8-selective agonistic activities in 1-alkyl-1H-benzimidazol-2-amines” (J Med Chem, 2014)
Calls of active or inactive are those of the source.

Columns and labels:
Assay type in all cases: cell-based
[1] = target: Toll-like receptor 2 (Homo sapiens) (UniProt O60603); experiment: Agonist activity at human TLR2 stably expressed in HEK293 cells co-expressing secreted alkaline phosphatase assessed as NF-kappaB induction by liquid handler-assisted reporter gene assay
Sequence of Toll-like receptor 2 (Homo sapiens) (O60603 whole entry): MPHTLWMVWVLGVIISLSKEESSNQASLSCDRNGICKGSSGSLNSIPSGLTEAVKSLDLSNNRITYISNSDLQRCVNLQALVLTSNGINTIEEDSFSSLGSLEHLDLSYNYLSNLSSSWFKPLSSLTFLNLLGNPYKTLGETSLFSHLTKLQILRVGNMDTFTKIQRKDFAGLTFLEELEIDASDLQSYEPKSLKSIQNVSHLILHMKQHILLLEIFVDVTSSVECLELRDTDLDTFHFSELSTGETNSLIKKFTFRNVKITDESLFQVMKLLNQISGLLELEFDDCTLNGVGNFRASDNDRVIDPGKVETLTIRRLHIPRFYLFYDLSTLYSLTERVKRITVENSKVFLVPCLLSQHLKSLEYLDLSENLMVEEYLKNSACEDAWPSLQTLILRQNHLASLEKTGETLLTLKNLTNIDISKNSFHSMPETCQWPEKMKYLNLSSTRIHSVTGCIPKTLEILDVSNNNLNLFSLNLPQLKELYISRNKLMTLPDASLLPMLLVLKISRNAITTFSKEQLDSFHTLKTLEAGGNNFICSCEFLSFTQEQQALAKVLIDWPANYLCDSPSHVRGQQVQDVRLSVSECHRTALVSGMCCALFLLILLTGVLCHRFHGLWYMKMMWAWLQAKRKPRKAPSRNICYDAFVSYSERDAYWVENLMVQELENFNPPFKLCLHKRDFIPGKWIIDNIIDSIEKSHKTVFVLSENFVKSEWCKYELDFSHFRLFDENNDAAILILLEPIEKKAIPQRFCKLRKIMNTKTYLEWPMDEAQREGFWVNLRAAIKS
Summary of the method: (§1)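 HEK293 reporter cells stably co-transfected with the respective human TLR or NOD receptor plus NF-κB/AP-1-driven secreted alkaline phosphatase, kept in selection medium. About 10^5 cells/ml were incubated with graded concentrations of test compound in 384-well format. Supernatant sAP was read colorimetrically at 620 nm with an alkaline phosphatase-specific chromogen in detection medium.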

[2] = target: Toll-like receptor 3 (Homo sapiens) (UniProt O15455); experiment: Agonist activity at human TLR3 stably expressed in HEK293 cells co-expressing secreted alkaline phosphatase assessed as NF-kappaB induction by liquid handler-assisted reporter gene assay; summary of the method: as §1
Sequence of Toll-like receptor 3 (Homo sapiens) (O15455 whole entry): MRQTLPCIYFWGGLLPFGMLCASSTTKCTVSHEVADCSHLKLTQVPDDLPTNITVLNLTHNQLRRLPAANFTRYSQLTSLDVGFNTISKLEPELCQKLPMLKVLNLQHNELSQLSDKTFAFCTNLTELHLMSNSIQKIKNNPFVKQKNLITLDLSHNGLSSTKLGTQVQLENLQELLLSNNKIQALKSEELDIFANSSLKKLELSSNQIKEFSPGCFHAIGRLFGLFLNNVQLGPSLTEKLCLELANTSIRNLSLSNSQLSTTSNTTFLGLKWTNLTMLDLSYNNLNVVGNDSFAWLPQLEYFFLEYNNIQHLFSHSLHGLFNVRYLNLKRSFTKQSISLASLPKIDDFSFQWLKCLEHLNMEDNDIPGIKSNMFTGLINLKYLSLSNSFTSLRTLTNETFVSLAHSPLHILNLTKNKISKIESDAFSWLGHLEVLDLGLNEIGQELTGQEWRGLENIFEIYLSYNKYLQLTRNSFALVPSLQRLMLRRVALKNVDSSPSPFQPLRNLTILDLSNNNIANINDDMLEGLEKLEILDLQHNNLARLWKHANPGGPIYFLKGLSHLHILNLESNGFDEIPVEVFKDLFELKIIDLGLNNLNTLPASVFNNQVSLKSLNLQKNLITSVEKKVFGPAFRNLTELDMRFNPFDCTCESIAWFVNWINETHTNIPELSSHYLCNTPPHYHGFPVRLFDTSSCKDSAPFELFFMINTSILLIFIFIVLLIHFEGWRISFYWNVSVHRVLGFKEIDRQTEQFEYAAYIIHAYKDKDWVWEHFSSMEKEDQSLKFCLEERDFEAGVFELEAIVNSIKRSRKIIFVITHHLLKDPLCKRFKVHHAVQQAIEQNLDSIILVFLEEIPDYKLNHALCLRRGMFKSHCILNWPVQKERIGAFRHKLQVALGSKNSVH

[3] = target: Toll-like receptor 4 (Homo sapiens) (UniProt O00206); experiment: Agonist activity at human TLR4 stably expressed in HEK293 cells co-expressing secreted alkaline phosphatase assessed as NF-kappaB induction by liquid handler-assisted reporter gene assay; summary of the method: as §1
Sequence of Toll-like receptor 4 (Homo sapiens) (O00206 whole entry): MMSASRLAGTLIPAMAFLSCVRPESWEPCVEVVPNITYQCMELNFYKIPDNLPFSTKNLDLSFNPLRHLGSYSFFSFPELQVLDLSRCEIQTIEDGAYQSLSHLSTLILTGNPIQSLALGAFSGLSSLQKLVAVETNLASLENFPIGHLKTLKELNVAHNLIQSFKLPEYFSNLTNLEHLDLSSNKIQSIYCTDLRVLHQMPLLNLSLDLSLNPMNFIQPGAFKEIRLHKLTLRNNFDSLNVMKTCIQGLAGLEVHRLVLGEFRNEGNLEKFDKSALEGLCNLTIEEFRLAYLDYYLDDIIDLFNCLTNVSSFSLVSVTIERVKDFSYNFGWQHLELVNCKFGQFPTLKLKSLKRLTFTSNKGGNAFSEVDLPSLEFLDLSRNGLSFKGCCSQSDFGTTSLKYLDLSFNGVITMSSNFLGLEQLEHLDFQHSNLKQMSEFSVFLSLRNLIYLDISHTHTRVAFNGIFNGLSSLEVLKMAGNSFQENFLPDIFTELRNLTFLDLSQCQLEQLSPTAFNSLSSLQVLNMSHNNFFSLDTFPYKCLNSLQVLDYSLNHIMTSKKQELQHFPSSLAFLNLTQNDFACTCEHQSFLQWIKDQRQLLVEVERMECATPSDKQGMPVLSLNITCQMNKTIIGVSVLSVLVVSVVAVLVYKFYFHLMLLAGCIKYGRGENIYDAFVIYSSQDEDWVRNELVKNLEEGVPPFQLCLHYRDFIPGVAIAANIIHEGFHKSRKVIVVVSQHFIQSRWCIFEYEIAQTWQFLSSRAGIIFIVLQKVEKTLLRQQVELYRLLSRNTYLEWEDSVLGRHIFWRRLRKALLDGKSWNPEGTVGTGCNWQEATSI

[4] = target: Toll-like receptor 5 (Homo sapiens) (UniProt O60602); experiment: Agonist activity at human TLR5 stably expressed in HEK293 cells co-expressing secreted alkaline phosphatase assessed as NF-kappaB induction by liquid handler-assisted reporter gene assay; summary of the method: as §1
Sequence of Toll-like receptor 5 (Homo sapiens) (O60602 whole entry): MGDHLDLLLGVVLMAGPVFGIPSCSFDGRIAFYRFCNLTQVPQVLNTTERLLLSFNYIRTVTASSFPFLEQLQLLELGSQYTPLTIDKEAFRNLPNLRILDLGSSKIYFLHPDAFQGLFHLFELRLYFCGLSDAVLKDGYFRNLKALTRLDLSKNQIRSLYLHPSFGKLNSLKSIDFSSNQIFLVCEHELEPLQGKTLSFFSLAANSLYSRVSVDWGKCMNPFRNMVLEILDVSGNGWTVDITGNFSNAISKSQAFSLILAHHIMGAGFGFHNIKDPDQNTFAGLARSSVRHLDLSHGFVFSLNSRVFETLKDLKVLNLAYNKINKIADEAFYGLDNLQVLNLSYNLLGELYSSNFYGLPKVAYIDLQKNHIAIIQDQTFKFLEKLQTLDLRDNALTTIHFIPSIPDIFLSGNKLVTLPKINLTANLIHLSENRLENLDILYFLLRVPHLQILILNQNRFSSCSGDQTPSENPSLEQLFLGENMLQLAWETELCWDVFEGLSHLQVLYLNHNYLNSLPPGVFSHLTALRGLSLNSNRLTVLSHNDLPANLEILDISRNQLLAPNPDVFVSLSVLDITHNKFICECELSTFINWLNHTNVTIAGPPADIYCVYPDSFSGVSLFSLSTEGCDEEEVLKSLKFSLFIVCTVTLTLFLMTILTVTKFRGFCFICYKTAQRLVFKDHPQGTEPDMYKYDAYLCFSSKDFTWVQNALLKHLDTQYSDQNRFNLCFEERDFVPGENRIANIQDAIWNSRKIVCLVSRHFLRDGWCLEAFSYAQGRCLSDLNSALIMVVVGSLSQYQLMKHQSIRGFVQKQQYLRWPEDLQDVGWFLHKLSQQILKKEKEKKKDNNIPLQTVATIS

[5] = target: T1, Toll-like receptor 7 (Homo sapiens) (UniProt Q9NYK1); experiment: Agonist activity at human TLR7 stably expressed in HEK293 cells co-expressing secreted alkaline phosphatase assessed as NF-kappaB induction by liquid handler-assisted reporter gene assay; summary of the method: as §1
T1 sequence (whole entry): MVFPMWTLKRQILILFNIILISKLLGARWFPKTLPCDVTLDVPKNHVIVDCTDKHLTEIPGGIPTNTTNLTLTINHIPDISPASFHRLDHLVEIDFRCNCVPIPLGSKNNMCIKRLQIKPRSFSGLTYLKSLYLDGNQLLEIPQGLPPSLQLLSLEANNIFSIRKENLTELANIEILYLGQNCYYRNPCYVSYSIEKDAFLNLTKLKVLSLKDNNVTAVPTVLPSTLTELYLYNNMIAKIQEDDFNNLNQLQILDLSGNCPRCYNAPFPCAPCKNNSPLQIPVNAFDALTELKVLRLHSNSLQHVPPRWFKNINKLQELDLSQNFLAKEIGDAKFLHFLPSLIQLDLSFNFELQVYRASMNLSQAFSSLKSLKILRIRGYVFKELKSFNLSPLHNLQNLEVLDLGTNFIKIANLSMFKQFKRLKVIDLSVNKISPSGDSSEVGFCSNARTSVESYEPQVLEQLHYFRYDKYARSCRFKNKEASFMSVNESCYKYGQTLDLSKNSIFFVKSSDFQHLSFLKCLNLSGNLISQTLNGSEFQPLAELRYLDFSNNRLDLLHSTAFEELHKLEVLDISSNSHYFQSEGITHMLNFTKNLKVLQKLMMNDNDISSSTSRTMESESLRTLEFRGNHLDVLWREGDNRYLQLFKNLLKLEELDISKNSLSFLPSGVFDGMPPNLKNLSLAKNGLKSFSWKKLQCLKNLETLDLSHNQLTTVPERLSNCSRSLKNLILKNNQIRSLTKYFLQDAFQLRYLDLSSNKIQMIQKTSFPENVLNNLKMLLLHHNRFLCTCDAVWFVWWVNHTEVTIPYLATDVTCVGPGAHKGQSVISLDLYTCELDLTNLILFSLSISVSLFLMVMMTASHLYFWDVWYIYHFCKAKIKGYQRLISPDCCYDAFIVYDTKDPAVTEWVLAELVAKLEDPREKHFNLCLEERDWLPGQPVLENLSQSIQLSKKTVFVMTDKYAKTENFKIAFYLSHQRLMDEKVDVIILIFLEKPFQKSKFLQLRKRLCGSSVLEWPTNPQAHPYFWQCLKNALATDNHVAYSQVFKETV

[6] = target: T2, Toll-like receptor 9 (Homo sapiens) (UniProt Q9NR96); experiment: Agonist activity at human TLR9 stably expressed in HEK293 cells co-expressing secreted alkaline phosphatase assessed as NF-kappaB induction by liquid handler-assisted reporter gene assay; summary of the method: as §1
T2 sequence (whole entry): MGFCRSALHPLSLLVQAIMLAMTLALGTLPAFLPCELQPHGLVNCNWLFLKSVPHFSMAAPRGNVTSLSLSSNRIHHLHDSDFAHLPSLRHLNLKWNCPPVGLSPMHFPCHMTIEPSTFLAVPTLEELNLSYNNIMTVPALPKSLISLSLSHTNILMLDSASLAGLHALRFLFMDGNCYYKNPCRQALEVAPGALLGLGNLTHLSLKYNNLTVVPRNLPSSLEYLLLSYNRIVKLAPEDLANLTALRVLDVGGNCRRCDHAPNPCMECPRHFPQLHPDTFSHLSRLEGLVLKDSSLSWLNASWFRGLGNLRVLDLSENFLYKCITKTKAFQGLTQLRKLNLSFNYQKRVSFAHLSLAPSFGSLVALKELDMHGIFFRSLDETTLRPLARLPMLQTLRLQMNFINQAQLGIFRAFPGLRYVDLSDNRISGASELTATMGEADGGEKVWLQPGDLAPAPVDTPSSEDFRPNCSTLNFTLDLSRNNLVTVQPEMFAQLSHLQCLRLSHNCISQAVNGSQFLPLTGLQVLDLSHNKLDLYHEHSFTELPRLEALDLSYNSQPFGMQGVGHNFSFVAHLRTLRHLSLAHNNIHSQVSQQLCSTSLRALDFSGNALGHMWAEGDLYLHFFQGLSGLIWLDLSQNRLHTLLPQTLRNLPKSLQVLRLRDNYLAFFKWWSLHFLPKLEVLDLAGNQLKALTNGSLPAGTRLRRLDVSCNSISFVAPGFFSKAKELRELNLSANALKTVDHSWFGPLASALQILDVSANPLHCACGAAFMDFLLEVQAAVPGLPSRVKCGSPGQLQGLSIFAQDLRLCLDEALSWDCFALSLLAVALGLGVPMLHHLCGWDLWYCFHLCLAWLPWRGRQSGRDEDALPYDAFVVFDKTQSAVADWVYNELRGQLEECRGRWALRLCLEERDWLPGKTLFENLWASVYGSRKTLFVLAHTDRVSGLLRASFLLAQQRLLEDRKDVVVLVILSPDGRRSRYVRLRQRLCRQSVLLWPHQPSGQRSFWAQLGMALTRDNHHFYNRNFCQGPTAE

[7] = target: T3, Nucleotide-binding oligomerization domain-containing protein 1 (Homo sapiens) (UniProt Q9Y239); experiment: Agonist activity at human NOD1 stably expressed in HEK293 cells co-expressing secreted alkaline phosphatase assessed as NF-kappaB induction by liquid handler-assisted reporter gene assay; summary of the method: as §1
T3 sequence (whole entry): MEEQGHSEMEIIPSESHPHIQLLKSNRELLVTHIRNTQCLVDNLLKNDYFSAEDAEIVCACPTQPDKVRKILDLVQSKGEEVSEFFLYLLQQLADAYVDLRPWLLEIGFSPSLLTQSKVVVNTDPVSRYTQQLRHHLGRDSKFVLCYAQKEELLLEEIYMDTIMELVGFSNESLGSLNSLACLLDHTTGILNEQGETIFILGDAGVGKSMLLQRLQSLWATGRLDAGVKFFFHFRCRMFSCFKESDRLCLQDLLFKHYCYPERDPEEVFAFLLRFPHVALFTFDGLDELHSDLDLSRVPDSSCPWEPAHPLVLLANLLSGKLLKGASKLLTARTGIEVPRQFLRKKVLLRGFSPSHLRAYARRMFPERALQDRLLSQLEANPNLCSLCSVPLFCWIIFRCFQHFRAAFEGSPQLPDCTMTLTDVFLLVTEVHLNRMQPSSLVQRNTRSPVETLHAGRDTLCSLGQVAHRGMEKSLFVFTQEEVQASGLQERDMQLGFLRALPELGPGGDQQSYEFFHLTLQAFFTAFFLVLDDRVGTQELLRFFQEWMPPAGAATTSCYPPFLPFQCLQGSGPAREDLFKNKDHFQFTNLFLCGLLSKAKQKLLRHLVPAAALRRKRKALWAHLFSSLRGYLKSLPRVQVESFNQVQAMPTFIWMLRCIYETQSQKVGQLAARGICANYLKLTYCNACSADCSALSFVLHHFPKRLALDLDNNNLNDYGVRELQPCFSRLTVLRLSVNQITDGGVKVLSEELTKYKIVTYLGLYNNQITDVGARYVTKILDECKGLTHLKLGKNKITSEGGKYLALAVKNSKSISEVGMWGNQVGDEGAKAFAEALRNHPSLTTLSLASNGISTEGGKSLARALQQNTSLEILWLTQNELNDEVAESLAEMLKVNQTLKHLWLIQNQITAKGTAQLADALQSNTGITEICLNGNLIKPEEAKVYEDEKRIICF

[8] = target: Nucleotide-binding oligomerization domain-containing protein 2 (Homo sapiens, UniProt Q9HC29); experiment: Agonist activity at human NOD2 stably expressed in HEK293 cells co-expressing secreted alkaline phosphatase assessed as NF-kappaB induction by liquid handler-assisted reporter gene assay; summary of the method: as §1
Sequence of Nucleotide-binding oligomerization domain-containing protein 2 (Q9HC29 whole entry, the tested form may be a part): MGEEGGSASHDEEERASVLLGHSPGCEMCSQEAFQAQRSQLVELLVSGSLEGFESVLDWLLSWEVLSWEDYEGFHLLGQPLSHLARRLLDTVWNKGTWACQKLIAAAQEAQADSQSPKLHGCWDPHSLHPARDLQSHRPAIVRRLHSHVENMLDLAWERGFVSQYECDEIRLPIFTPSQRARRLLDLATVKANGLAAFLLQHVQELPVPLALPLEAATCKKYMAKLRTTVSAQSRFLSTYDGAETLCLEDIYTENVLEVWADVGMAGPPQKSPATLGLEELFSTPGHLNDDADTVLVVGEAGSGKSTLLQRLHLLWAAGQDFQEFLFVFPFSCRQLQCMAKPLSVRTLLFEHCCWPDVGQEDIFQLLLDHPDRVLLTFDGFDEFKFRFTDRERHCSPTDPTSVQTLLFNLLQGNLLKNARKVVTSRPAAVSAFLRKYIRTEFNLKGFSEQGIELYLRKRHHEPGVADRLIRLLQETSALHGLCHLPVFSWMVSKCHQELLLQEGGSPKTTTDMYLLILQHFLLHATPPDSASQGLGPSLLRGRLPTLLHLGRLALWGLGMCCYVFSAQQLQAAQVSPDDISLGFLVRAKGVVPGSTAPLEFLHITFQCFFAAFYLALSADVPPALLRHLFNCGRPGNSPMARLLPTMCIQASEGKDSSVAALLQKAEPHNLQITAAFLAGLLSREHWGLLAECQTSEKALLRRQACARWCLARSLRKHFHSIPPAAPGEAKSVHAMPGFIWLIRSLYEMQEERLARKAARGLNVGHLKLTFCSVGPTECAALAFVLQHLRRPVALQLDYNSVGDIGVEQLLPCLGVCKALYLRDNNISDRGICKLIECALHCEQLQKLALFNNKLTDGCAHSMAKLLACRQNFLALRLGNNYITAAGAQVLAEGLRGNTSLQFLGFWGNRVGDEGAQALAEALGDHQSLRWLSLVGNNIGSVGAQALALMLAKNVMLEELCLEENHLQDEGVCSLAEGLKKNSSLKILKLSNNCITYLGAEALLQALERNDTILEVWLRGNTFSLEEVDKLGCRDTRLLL

Measured: Activity

CCCCCn1c(N)nc2cccc(C)c21
inactive: all assays above

CCCCCn1c(N)nc2c(OC)cccc21
inactive: all assays above

CCCCCn1c(N)nc2ccccc21
inactive: all assays above

CCCCCn1c(N)nc2c(O)cccc21
inactive: all assays above

CCCCCn1c(N)nc2c(N(C)C)cccc21
inactive: all assays above

CCCCCn1c(N)nc2ccc(C)cc21
inactive: all assays above

CCCCCn1c(N)nc2c(CC)cccc21
inactive: all assays above

CCCCCCn1c(N)nc2ccccc21
inactive: all assays above

CCCCn1c(N)nc2ccccc21
inactive: all assays above

CCCCCn1c(N)nc2c3ccccc3ccc21
inactive: all assays above

CCCCCn1c(N)nc2cc(C)ccc21
inactive: all assays above

CCCCCn1c(N)nc2c(N)cccc21
inactive: all assays above
